Data set [1] has as its system Aspergillus flavus. Description: Antifungal activity against Aspergillus flavus incubated for 48 to 72 hrs by agar microdilution method. Format: functional. The gist of the method: (§1)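 MIC by microdilution against the fungal strain, limited to compounds showing significant zones in the diffusion assay. Bavistin was used as the reference.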
The target in data set [2] is Urease (Canavalia ensiformis, UniProt P07374). Description: Inhibition of jack bean urease assessed as reduction in ammonia production incubated at 30 degC for 15 mins by indophenol method. In short, it runs like this: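 Inhibition of jack bean urease, with thiourea as the reference standard. IC50 values are the average of triplicate runs.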
Data set [3] relates to Klebsiella pneumoniae. The data set can be described thus: Antibacterial activity against Klebsiella pneumoniae incubated for 24 hrs by agar microdilution method. Format: functional.
The test system of data set [4] is Xanthomonas oryzae. Description: Antibacterial activity against Xanthomonas oryzae incubated for 24 hrs by agar microdilution method. Type of data set: functional.
Data set [5] is described as follows: Antiglycation activity using bovine serum albumin incubated at 37 degC for 7 days by spectrofluorimetry. Type of data set: physicochemical. In short, it runs like this: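 Glycation of bovine serum albumin, with rutin as the reference standard. IC50 values are averages of triplicate runs.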
Data set [6] has as its system Fusarium oxysporum. The data set can be described thus: Antifungal activity against Fusarium oxysporum incubated for 48 to 72 hrs by agar microdilution method. Format: functional. In short, it runs like this: as §1
Data set [7] has as its system Escherichia coli. The data set can be described thus: Antibacterial activity against Escherichia coli at 50 ug/mL incubated for 24 hrs by agar well diffusion method. Type of data set: functional. Particulars: read-out: IZ. The gist of the method: (§2)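 Agar well diffusion against the bacterial isolate, with streptomycin as the reference drug. Read-out is the average diameter (mm) of the growth-inhibition zone around the well.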

Data set [8] has as its system Aspergillus niger. The data set can be described thus: Antifungal activity against Aspergillus niger at 50 ug/mL incubated for 3 days by agar well diffusion method. Particulars: 72 h, read-out: IZ. Format: functional. The gist of the method:
(§3)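 Fungal growth inhibition measured by agar well diffusion, with bavistin as the reference. Records the mean inhibition-zone diameter (mm) around each well.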

For data set [9], the system named is Aspergillus niger. The data set can be described thus: Antifungal activity against Aspergillus niger incubated for 48 to 72 hrs by agar microdilution method. Format: functional. The gist of the method:
as §1

The subject of data set [10] is Xanthomonas oryzae. Description: Antibacterial activity against Xanthomonas oryzae at 50 ug/mL incubated for 24 hrs by agar well diffusion method. Type of data set: functional. The following applies: read-out: IZ.
Data set [11] relates to Aspergillus flavus. The data set can be described thus: Antifungal activity against Aspergillus flavus at 50 ug/mL incubated for 3 days by agar well diffusion method. Type of data set: functional. The following applies: 72 h, read-out: IZ. The gist of the method: as §3
Data set [12] deals with Escherichia coli. Description: Antibacterial activity against Escherichia coli incubated for 24 hrs by agar microdilution method. Format: functional.
Data set [13] can be described thus: Inhibition of sheep stomach parietal cells gastric H+/K+-ATPase activity assessed as reduction in inorganic phosphorus production by Fiske Subbarow's method. Type of data set: tissue-based, Ovis aries. The following applies: read-out: IC50. The gist of the method: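 Inhibition of purified H+/K+-ATPase, with omeprazole as the reference. IC50 is the mean of triplicate runs.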

Data set [14] relates to Fusarium verticillioides. Description: Antifungal activity against Fusarium moniliforme at 50 ug/mL incubated for 3 days by agar well diffusion method. Format: functional. The following applies: 72 h, read-out: IZ. In short, it runs like this: as §3
Data set [15] has as its system Fusarium verticillioides. The data set can be described thus: Antifungal activity against Fusarium moniliforme incubated for 48 to 72 hrs by agar microdilution method. Format: functional. In short, it runs like this:
as §1

For data set [16], the system named is Fusarium oxysporum. The data set can be described thus: Antifungal activity against Fusarium oxysporum at 50 ug/mL incubated for 3 days by agar well diffusion method. The following applies: 72 h, read-out: IZ. Type of data set: functional. In short, it runs like this: as §3
For data set [17], the system named is Staphylococcus. Description: Antibacterial activity against Coagulase positive Staphylococcus incubated for 24 hrs by agar microdilution method. Format: functional.
Data set [18] has as its system Staphylococcus. Description: Antibacterial activity against Coagulase positive Staphylococcus at 50 ug/mL incubated for 24 hrs by agar well diffusion method. Type of data set: functional. The following applies: read-out: IZ. In short, it runs like this: as §2

Molecules are shown by their SMILES. In brackets after ≈: the same amount, converted by molar mass. Starred links: 1 amine or outer side, 2 acyl side, 3 side chain; linkers in the order of their positions; H or OH if unused. Residues, ends and D or L forms follow the SMILES beside them. *: point of attachment. Thiocarbamoyl(N-2-FPh) = Fc1ccccc1NC(=S)*; X1 = c1ccc2c(N3CCN(*)CC3)nsc2c1; NH(4-F-phenyl) = Fc1ccc(N*)cc1; X2 = Fc1ccc(NC(=S)*)cc1; CO = O=C([*:1])[*:2]

Four compounds from ChEMBL document CHEMBL3352339, “Implications of N-capped urea/thiourea and C-capped 3-(1-piperazinyl)-1,2-benzisothiazole with bridging Gly-Val/Phe-Gly-Val-Pro as therapeutic targets” (Eur J Med Chem, 2014) can be followed below.

Sequence of Urease (P07374 whole entry): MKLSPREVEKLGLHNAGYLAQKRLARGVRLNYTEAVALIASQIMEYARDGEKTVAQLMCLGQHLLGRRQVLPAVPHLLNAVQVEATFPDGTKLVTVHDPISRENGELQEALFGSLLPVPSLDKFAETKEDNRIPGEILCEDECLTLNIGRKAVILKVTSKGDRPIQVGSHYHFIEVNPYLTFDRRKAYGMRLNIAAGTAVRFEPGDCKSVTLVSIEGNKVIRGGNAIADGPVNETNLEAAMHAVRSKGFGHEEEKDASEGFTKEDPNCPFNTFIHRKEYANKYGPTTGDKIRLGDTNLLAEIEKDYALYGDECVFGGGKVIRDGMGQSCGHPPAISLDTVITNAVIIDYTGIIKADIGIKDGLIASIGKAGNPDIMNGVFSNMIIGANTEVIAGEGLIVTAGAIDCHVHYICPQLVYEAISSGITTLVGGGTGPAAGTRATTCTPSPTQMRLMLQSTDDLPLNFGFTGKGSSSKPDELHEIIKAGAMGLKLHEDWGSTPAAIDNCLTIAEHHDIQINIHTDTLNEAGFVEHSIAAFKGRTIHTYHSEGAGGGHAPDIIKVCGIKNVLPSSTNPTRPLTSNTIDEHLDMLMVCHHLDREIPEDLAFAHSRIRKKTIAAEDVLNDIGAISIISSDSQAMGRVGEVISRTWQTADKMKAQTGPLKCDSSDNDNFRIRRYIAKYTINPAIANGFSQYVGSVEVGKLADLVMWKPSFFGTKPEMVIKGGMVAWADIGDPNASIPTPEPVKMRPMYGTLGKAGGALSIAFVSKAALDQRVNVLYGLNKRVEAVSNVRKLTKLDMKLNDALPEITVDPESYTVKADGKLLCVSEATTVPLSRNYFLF

As to `CC(C)[C@H](NC(=O)CNC(=O)[C@H](Cc1ccccc1)NC(=O)CNC(=S)Nc1ccccc1F)C(=O)N1CCC[C@H]1C(=O)N1CCN(c2nsc3ccccc23)CC1` ({Thiocarbamoyl(N-2-FPh)}-GFGVP-X1), the MIC in [1] was determined as 13 µg/mL (≈ 15.7 µM); in [3], 10.8 µg/mL (≈ 13 µM); in data set [4], 11 µg; in data set [6] it was 13 µg/mL (≈ 15.7 µM); in data set [9], 12.8 µg/mL (≈ 15.4 µM); in data set [12], 11 µg/mL (≈ 13.3 µM). Moreover, the MIC in [15] was 9.25 µg/mL (≈ 11.1 µM); in data set [17] it was 11.2 µg/mL (≈ 13.6 µM). For the same compound, the IC50 came out at 38 µM in [2], 48 µM in [5] and 102 µM in data set [13]. The zone of inhibition at 50 µg/mL in [7] worked out at 32 mm; in data set [8], 31 mm; in [10], 31 mm; in [11] it was 30 mm; in data set [14], 28 mm; in data set [16], 31 mm. The zone of inhibition at 50 µg/mL in data set [18] stood at 31 mm.
Regarding `CN[C@@H]1[C@H](O[C@H]2[C@H](O[C@H]3[C@H](O)[C@@H](O)[C@H](N=C(N)N)[C@@H](O)[C@@H]3N=C(N)N)O[C@@H](C)[C@]2(O)C=O)O[C@@H](CO)[C@H](O)[C@H]1O` [STREPTOMYCIN], the MIC was 20 µg/mL (≈ 34.4 µM) in data set [3], 18 µg in data set [4], 22 µg/mL (≈ 37.8 µM) in [12] and 21 µg/mL (≈ 36.1 µM) in data set [17]. The zone of inhibition at 50 µg/mL was 14 mm in data set [7], 11 mm in data set [10] and 13 mm in [18].
For `CC(C)[C@H](NC(=O)CNC(=S)Nc1ccc(F)cc1)C(=O)NCC(=O)N[C@H](C(=O)N1CCC[C@H]1C(=O)N1CCN(c2nsc3ccccc23)CC1)C(C)C` (X2-GVGVP-X1), the MIC in data set [1] stood at 12.8 µg/mL (≈ 16.3 µM); in data set [3] it was 10 µg/mL (≈ 12.8 µM); in data set [4], 9.5 µg; in data set [6] it was 13.2 µg/mL (≈ 16.9 µM); in data set [9] it was 10.5 µg/mL (≈ 13.4 µM); in data set [12] it was 10.2 µg/mL (≈ 13.1 µM). The results for the MIC in [15] and in [17] were 11 µg/mL (≈ 14.1 µM) and 10.8 µg/mL (≈ 13.7 µM), respectively. Besides, the IC50 in [2] is 35 µM; in data set [5], 34 µM; in data set [13], 76 µM. Further, the zone of inhibition at 50 µg/mL in [7] was found to be 32 mm; in data set [8] it was 35 mm; in data set [10], 29 mm; in [11], 34 mm; in data set [14] it was 35 mm; in [16] it was 35 mm. Besides, in data set [18], the zone of inhibition at 50 µg/mL amounted to 31 mm.
Regarding `CC(C)[C@H](NC(=O)CNC(=O)[C@H](Cc1ccccc1)NC(=O)CNC(=O)Nc1ccc(F)cc1)C(=O)N1CCC[C@H]1C(=O)N1CCN(c2nsc3ccccc23)CC1` ({NH(4-F-phenyl)-CO}-GFGVP-X1), the MIC in data set [1] was determined as 11 µg/mL (≈ 13.5 µM); in data set [3], 9.25 µg/mL (≈ 11.4 µM); in [4], 8.75 µg; in data set [6] it was 12.2 µg/mL (≈ 15 µM); in data set [9], 10.5 µg/mL (≈ 12.9 µM); in data set [12] it was 11 µg/mL (≈ 13.5 µM). The values for the MIC in data set [15] and in data set [17] were 11 µg/mL (≈ 13.5 µM) and 11.2 µg/mL (≈ 13.8 µM), respectively. The IC50 in data set [2] came out at 35 µM; in [5], 44 µM; in data set [13], 80 µM. In addition, the zone of inhibition at 50 µg/mL in data set [7] was 33 mm; in data set [8], 30 mm; in data set [10] it was 31 mm; in [11], 31 mm; in data set [14], 31 mm; in data set [16], 32 mm. The zone of inhibition at 50 µg/mL in [18] stood at 32 mm.
